Experimental data taken from ChEMBL document CHEMBL1148785, “Second generation tetrahydroquinoline-based protein farnesyltransferase inhibitors as antimalarials” (J Med Chem, 2007).
pEC50: −log10 of the molar value.

Experiments:
Plasmodium falciparum [1] = experiment: Inhibition of Plasmodium falciparum protein farnesyltransferase at 0.5 nM by scintillation proximity assay
Plasmodium falciparum [2] = experiment: Antimalarial activity against Plasmodium falciparum K1; type: functional; details: Plasmodium falciparum, K1; read-out: ED50 (the source's name)
How it was run: (§1)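 Asynchronous culture in type A+ erythrocytes at 0.5% parasitemia and 0.5% hematocrit, grown in RPMI-1640 with 20% heat-inactivated human A+ plasma. Compound was serially diluted from a top final 5 µM, with DMSO vehicle as 100% growth. Plates ran 48 h at 37 °C under 5% CO2/5% O2/90% N2, then [3H]-hypoxanthine (0.3 µCi) for 24 h. Filter-harvested counts were corrected for the uninfected-RBC background. ED50 by linear regression; duplicates averaged.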

Plasmodium falciparum [3] = experiment: Inhibition of Plasmodium falciparum protein farnesyltransferase at 50 nM by scintillation proximity assay
Plasmodium falciparum [4] = experiment: Antimalarial activity against Plasmodium falciparum 3D7; type: functional; details: Plasmodium falciparum, 3D7; read-out: ED50 (the source's name); how it was run: as §1
Plasmodium falciparum [5] = experiment: Inhibition of Plasmodium falciparum protein farnesyltransferase at 5 nM by scintillation proximity assay

Structure (SMILES) | inhibition (Plasmodium falciparum [1]) [%] | pEC50 (Plasmodium falciparum [2]) | inhibition (Plasmodium falciparum [3]) [%] | pEC50 (Plasmodium falciparum [4]) | inhibition (Plasmodium falciparum [5]) [%]
Cn1cncc1CN1CC(N(CC2CCN(C(=O)NC(C)(C)C)CC2)S(=O)(=O)c2ccccn2)Cc2cc(C#N)ccc21 (stereo not given) | 84 | 6.82 | 98 | 6.49 | 28
Cn1cncc1CN1CC(N(CCCN)S(=O)(=O)c2ccccn2)Cc2cc(C#N)ccc21 (stereo not given) | 0 | < 5.30 | 32 | < 5.30 | 7
COC(=O)N1CCC(CN(C2Cc3cc(C#N)ccc3N(Cc3cncn3C)C2)S(=O)(=O)c2sccc2C)CC1 (stereo not given) | 18 | 7.12 | 95 | 7.26 | 66
CN(C)C(=O)N1CCC(CN(C2Cc3cc(C#N)ccc3N(Cc3cncn3C)C2)S(=O)(=O)c2ccccn2)CC1 (stereo not given) | 94 | 7.94 | 100 | 7.89 | 35
Cn1cnc(CN2CC(N(Cc3ccccc3)S(=O)(=O)c3cn(C)cn3)Cc3cc(-c4ccccc4)ccc32)c1 (stereo not given) | 9 | 6.42 | 99 | 6.35 | 90
COC(=O)N1CCC(CN(C2Cc3cc(C#N)ccc3N(Cc3cncn3C)C2)S(=O)(=O)CS(C)(=O)=O)CC1 (stereo not given) | 0 | < 5.30 | 15 | < 5.30 | 0
Cn1cncc1CN1CC(N(Cc2ccc(F)cc2)S(=O)(=O)c2ccccn2)Cc2cc(C#N)ccc21 (stereo not given) | 11 | 5.60 | 91 | 6.37 | 50
Cn1cncc1CN1CC(N(CCn2ccnc2)S(=O)(=O)c2ccccn2)Cc2cc(C#N)ccc21 (stereo not given) | 67 | 7.80 | 95 | 7.92 | 91
CC(=O)Nc1nc(C)c(S(=O)(=O)N(CC(=O)NC(C)(C)C)C2Cc3cc(C#N)ccc3N(Cc3cncn3C)C2)s1 (stereo not given) | 5 | < 5.30 | 11 | < 5.30 | 2
Cn1cnc(CN2CC(NS(=O)(=O)c3ccccn3)Cc3cc(-c4ccccc4)ccc32)c1 (stereo not given) | 11 | < 5.30 | 19 | < 5.30 | 14
COC(=O)N(C)CCCN(C1Cc2cc(C#N)ccc2N(Cc2cncn2C)C1)S(=O)(=O)c1ccccn1 (stereo not given) | 6 | 7.35 | 95 | 7.74 | 68
Cn1cnc(S(=O)(=O)N(Cc2ccc3nonc3c2)C2Cc3cc(C#N)ccc3N(Cc3cncn3C)C2)c1 (stereo not given) | 30 | 7.19 | 99 | 7.25 | 95
Cn1cnc(S(=O)(=O)N(CC(=O)NC(C)(C)C)C2Cc3cc(C(=O)NC(C)(C)C)ccc3N(Cc3cncn3C)C2)c1 (stereo not given) | 4 | < 5.30 | 25 | < 5.30 | 0
Cn1cnc(S(=O)(=O)N(Cc2cccnc2)C2Cc3cc(C#N)ccc3N(Cc3cncn3C)C2)c1 (stereo not given) | 17 | 6.68 | 99 | 7.15 | 89
COC(=O)N1CCC(CN(C2Cc3cc(C#N)ccc3N(Cc3cncn3C)C2)S(=O)(=O)c2cccc3cccnc23)CC1 (stereo not given) | 24 | 6.40 | 95 | 6.59 | 80
COC(=O)NCCCN(C1Cc2cc(C#N)ccc2N(Cc2cncn2C)C1)S(=O)(=O)c1ccccn1 (stereo not given) | 28 | 7.00 | 96 | 7.00 | 77
Cn1cnc(S(=O)(=O)N(Cc2ccc3c(c2)OCCS3(=O)=O)C2Cc3cc(C#N)ccc3N(Cc3cncn3C)C2)c1 (stereo not given) | 66 | > 7.70 | 99 | 7.70 | 99
